An excerpt weighted towards active compounds, which were near 1.1% of everything screened.
PMI act – activators of human phosphomannose isomerase | purified human PMI, coupled resazurin fluorescence, 20 min; stronger effect = higher value; 1 = vehicle control, 0 substrate-free wells | activation factor at 20 µM | actives 0.005% (n = 190,000) | AID 1214;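 active = activation factor of 2 or more at 20 µM, relative to plate controls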
Target sequence (P34949 whole entry, looked up): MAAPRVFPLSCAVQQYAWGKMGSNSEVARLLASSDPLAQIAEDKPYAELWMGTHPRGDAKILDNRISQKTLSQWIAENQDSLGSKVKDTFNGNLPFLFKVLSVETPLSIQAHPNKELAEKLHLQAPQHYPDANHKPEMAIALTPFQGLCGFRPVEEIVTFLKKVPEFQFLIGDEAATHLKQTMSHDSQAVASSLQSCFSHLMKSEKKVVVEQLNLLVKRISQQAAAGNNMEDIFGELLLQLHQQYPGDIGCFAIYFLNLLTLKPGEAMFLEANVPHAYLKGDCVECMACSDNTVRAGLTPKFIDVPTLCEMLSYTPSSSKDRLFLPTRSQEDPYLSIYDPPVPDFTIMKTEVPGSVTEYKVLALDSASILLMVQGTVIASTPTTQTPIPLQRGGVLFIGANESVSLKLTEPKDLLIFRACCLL
G6PDH CS – L. mesenteroides G6PDH inhibition counter-screen | Purified L. mesenteroides G6PDH, diaphorase/resazurin coupled fluorescence, 45 min | inhibition, % at 5 µM | actives 0.12% (n = 200,000); in the data active = inhibition above about 50%
PMI act satM6P – PMI (human) activation, high substrate; coupled PMI enzyme assay, resazurin fluorescence, 20 min; stronger effect = higher value; 1 = untreated enzyme, 0 = substrate-free blank; activation factor at 20 µM; actives 0.34% (n = 190,000);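 active = activation factor of 2 or more at 20 µM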
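Technique: Diaphorase-driven resazurin-to-resorufin fluorescence, excitation 544, emission 590 nm | Assay system: Human PMI in coupled enzyme assay | Times: Enzyme reaction with compound 20 min at room temperature | Medium: HEPES-buffered pH 7.4 with magnesium and detergent | Reagent: Mannose-6-phosphate 1.0 mM (near-saturating) plus 0.22 mM NADP+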
DTT redox prof – compounds producing H2O2 with reducing agent – biochemical, NIH compound library profiling, artefact control for MLSCN library redox annotation, primary screen. DTT-dependent redox cycling H2O2, phenol red/HRP absorbance; 100% = 100 µM peroxide control, 0% = buffer. activation, % at 10 µM. actives 0.03% (n = 200,000). AID 878;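 active = activation of at least 50% relative to the plate's high and low controls in the primary single-dose screen; inactive = activation below 50%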;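 note: compound incubated with DTT at 0.8 mM final as the reducing agent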
Diaphorase inh – inhibits diaphorase or chemically oxidizes, flagging diaphorase assay artifacts; inhibition, % at 20 µM; diaphorase resazurin-to-resorufin fluorescence, NADH, 16 min; bacterial (C. kluyveri) enzyme, not human; actives 0.69% (n = 190,000); AID 1217;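 active = primary screen inhibition at 20 µM above a set limit, cut at about 50% in these data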
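Assay system – diaphorase enzyme from Clostridium kluyveri · Amount – diaphorase 0.14 U/mL (working solution) · Times – reaction incubation of 16 min at room temperature · Controls – No-NADH positive control and DMSO neutral control · Signal – resorufin fluorescence 544/590 nm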
Diaph act CS – activates diaphorase or chemically reduces, flagging diaphorase assay artifacts. Diaphorase/resazurin coupled assay, resorufin fluorescence, 16 min; stronger effect = higher value; 1 = vehicle wells, 0 = NADH-free wells. actives 0.005% (n = 190,000). AID 1229. activation factor at 20 µM;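 active = diaphorase activity raised at least twofold by the compound at 20 µM; inactive = activation factor below 2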
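System – purified diaphorase enzyme from Clostridium kluyveri · Input – enzyme 0.07 U/mL final · Also added – final NADH 0.114 mM, resazurin 0.1 mM · Measured by – fluorescence of resorufin, 544 nm excitation, 590 nm emission · Timing – 16 min enzyme reaction, ambient temperature · Measure – resorufin increase flagging diaphorase activators or reducers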
Each line names hits and unclear results; the compound was inactive in the other large screens.

Cc1ccc(NNC2CC(=O)N(c3cccc(Cl)c3)C2=O)cc1 (stereo unspecified)	PMI act satM6P 2.6
COc1ccc(NC(=O)CN2CCC(Cc3ccccc3)CC2)cc1S(=O)(=O)N1CCOCC1	none
CC1(C)Cc2nc3sc(C(=O)O)c(N)c3cc2CS1	PMI act satM6P 2.4
CCOC(=O)COn1c(-c2cccc(Cl)c2)nc2ccc([N+](=O)[O-])cc21	PMI act satM6P 2.1
COc1ccc(S(=O)(=O)N2CCN(c3ccc4nnc(-c5ccccc5)n4n3)CC2)cc1	Diaphorase inh 52.8
CCO/C=C1/C(=O)N(C(C)=O)c2ccccc21	PMI act satM6P 2.6
OCCCNC(=S)Nc1ccc2nc(-c3ccccn3)c(-c3ccccn3)nc2c1	G6PDH CS 52, Diaphorase inh 68
Cc1oc(-c2ccc(F)cc2)cc1-c1nn2c(-c3ccoc3C)nnc2s1	Diaphorase inh 58 (no result: DTT redox prof)
Cc1cccc(C)c1C(OCCN(C)C)C1CCCCC1 (stereo unspecified)	none
O=S(=O)(NCc1cccnc1)c1cccs1	none
CCCCOc1ccc2c(c1)/C(=C(\C(Cl)=C(Cl)Cl)[N+](=O)[O-])N2	Diaphorase inh 50
O=C(O)c1cccc(C(=O)O)n1	Diaphorase inh 71
CCOC(=O)CON1C(=O)c2ccccc2C1=O	none
O=C(Nc1ccc(F)cc1F)Nc1ccc(F)cc1F	none
Cc1ccc(N/N=C(\C#N)C(N)=S)c(C)c1	PMI act satM6P 3
CCOC(=O)c1c2ccc(OCC(=O)N/N=C/c3ccc(C)cc3)cc2n2ccccc12	Diaphorase inh 60.9
COc1ccc(CN2CCN(Cc3ccc(C)cc3)C(CCO)C2)cc1OC (stereo unspecified)	none
CC(=O)Nc1ccccc1NC(=O)c1ccc(C)c(C)c1	none
CC(=O)n1cc([C@H]2C=C(C(=O)N3CCN(Cc4ccc5c(c4)OCO5)CC3)O[C@@H](OCCCCO)C2)c2ccccc21	Diaphorase inh 56
COCCCNC(=S)N1CCN(S(C)(=O)=O)CC1	none
COc1ccc(N(CCCN2C(=O)c3cccc4cccc(c34)C2=O)C(=O)c2cccc(OC)c2)cc1	Diaphorase inh 55.5
O=C1CCCCC1Sc1nnc(-c2ccc3c(c2)OCO3)o1 (stereo unspecified)	none
C/C(=N\Nc1ccc(F)cc1F)c1ccc(N2CCOCC2)cc1	PMI act satM6P 2.4
CCn1c(C)nc2cc(C(=O)N/N=C/c3ccccc3)ccc21	none
N#Cc1ccccc1NC(=O)C1SC(=Nc2ccccc2)C(C(=O)Nc2ccc(Cl)cc2)=C1N (stereo unspecified)	PMI act satM6P 2.3
Oc1ccc(-c2csc(Nc3ncccn3)n2)cc1O	Diaphorase inh 52
Cc1cccc(C)c1NC(=O)CSc1nnc(-c2ccco2)c(-c2ccco2)n1	none
Cc1ccccc1NC(=O)C(Cl)=C(Cl)Cl	none
O=C(C1CCOCC1)N1CCC(CO)(CCc2ccccc2)CC1	none
C/C(=N\Nc1ccc(F)cc1F)c1ccc(Br)s1	PMI act satM6P 2.6
CCOC(=O)c1c2ccc(OCC(=O)NN)cc2n2ccccc12	Diaphorase inh 64.4
CC(C)CCNC(=O)COc1ccc(N(C)S(=O)(=O)c2ccc(F)cc2)cc1	none
CC(O)CC(C(=O)NNc1ccccc1)C(=O)NNc1ccccc1 (stereo unspecified)	PMI act satM6P 2.5
Cn1c(/N=C/c2c(O)ccc3ccccc23)nc2ccccc21	Diaphorase inh 77
CCc1ccc2nc(N3C(=O)C(O)=C(C(=O)c4ccco4)C3c3cccs3)sc2c1 (stereo unspecified)	none
CCc1ccc(S(=O)(=O)/N=C2/C=C(Sc3ncn[nH]3)C(=O)c3ccccc32)cc1	G6PDH CS 52
CCn1c2ccccc2c2cc(/C=N/n3cn[nH]c3=S)ccc21	Diaphorase inh 62
CN(CCCNC(=O)CSc1cc(=O)n(C)c2ccc(Cl)cc12)Cc1ccccc1	none
CNc1oc(-c2cccs2)nc1S(=O)(=O)c1ccccc1	none
CS(=O)(=O)Nc1ccccc1C(=O)O	none
CCCn1c(/N=C/c2ccccc2O)nc2ccccc21	none
COc1ccccc1NC(=O)NCc1ccc2c(c1)OCO2	none
CC1CC(=O)c2c(cc3c(-c4c(O)cc(O)c5c(O)c6c(cc45)OC(C)CC6=O)c(O)cc(O)c3c2O)O1 (stereo unspecified)	Diaphorase inh 64
COc1cc(/C=C2/C(C)=C(C#N)c3nc(N)c(C#N)c(C)c32)ccc1OCC(=O)O	none
CC1(C)Cc2nc3sc(C(=O)NCCCO)c(N)c3cc2CS1	none
CN(c1ccc([N+](=O)[O-])cc1C(N)=O)C1CCCCC1	none
O=C(NCCCO)Nc1ccc2nc(-c3ccco3)c(-c3ccco3)nc2c1	Diaphorase inh 60.1
Cc1ccc(/C=N/NC(=O)CNC(=O)COc2ccccc2)cc1	none
COc1ccc(S(=O)(=O)N=Nc2c(O)[nH]c3ccccc23)cc1	PMI act satM6P 2.5
CCC(=O)Nc1ccc(OC)cc1OC	none
COc1ccc(NC(=O)CSc2nc3ccsc3c(=O)n2CCCCCC(=O)O)cc1	none
COc1ccccc1CNC(=O)CSc1ccc(-c2cccc([N+](=O)[O-])c2)nn1	none
O=[N+]([O-])c1c(NCCO)cc(N2CCC3(CC2)OCCO3)c2nonc12	Diaphorase inh 55
Cn1c(C(=O)Nc2ccc3c(c2)OCCO3)cc2c(=O)n(C)c3ccccc3c21	Diaphorase inh 54
CCOC(=O)N1CCN(C(=O)c2ccc3c(=O)n(-c4ccc(OC)cc4OC)c(=S)[nH]c3c2)CC1	none
Cc1cc(/C=C\c2nc(O)c([N+](=O)[O-])c(=O)[nH]2)c(C)n1-c1ccccc1	none
CC1=C(C(=O)OC(C)C)C(c2cncc(-c3ccc(F)cc3)c2)C(C#N)=C(N)O1 (stereo unspecified)	none
O=c1sc2ccccc2n1COc1ccccc1	Diaphorase inh 70
COc1ccccc1/C=C/C(=O)Oc1cccc2cccnc12	none
Oc1ccccc1C1Nc2cccc3cccc(c23)N1	none
Cc1ccsc1C1Nc2ccccc2C(=O)N1O (stereo unspecified)	none
CNC(=S)N/N=C(\C)c1ccc(Cl)s1	none
Cc1cc([N+](=O)[O-])ccc1-c1ccc(C2Nc3ccccc3C(=O)N2O)o1 (stereo unspecified)	Diaphorase inh 68
COC(=O)c1ccc(NC(=O)CSc2n[nH]c(-c3ccncc3)n2)cc1	none
O=C1CCN(N=Nc2cccc(Cl)c2)N1	PMI act satM6P 2.2
Cc1nc(Oc2ccc(S(=O)(=O)N3CCOCC3)cc2Cl)c2c3c(sc2n1)CCCC3	none

Screening results (PubChem)
